According to ChEMBL document CHEMBL4513216, “Probing the Open Global Health Chemical Diversity Library for Multistage-Active Starting Points for Next-Generation Antimalarials” (ACS Infect Dis, 2020):

Assay: Toxicity liver stage against HepG2, at 10uM
Format: cell-based
Set-up: test concentration 10 uM, cell line HepG2-A16-CD81EGFP
Conditions: human, HepG2-A16-CD81EGFP cells; read-out: INHIBITION
Procedure, shortened: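 Uninfected HepG2-A16-CD81EGFP cells, 3 × 10^3 per well, 1536-well, plated on prespotted compound at 10 μM final, parasite-free screening media added to match infected plates; puromycin 10 μM positive, DMSO 0.5% negative; run in parallel with 48 h PbLuc assay at 37 °C, 5% CO2; viability by CellTiter-Glo luminescence, normalized to controls.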

Compound	cytotoxicity at 10 µM [%]
CC(C)CCC(=O)N1CCN(C(=O)c2ccc(-n3cccn3)cc2)CC1	4.28
CCOc1nc2cnccc2n(CC(=O)Nc2ccccc2OC)c1=O	-15
OC[C@@H]1[C@H]2CN(c3ccccn3)CCN2C[C@H]1c1ccccc1	-8.43
Cc1cc(NC(=O)C(C)Cn2cncn2)no1 (centres undefined)	-5.18
O=C(NCc1nc2ccccc2[nH]1)c1cc2n(n1)CCCO2	-5.43
O=C(c1ccccn1)N1CCC(Oc2ncccc2Cl)CC1	3.07
CCS(=O)(=O)N1C[C@H]2CN(Cc3cccc(C)c3)C(=O)[C@H]2C1	2.9
COCCN1Cc2ccccc2C2(CCN(C(=O)c3ccno3)CC2)C1	5.58
O=C(Cc1cccnc1)N1CCC2(CCN(C3CCOC3)CC2)C1 (centres undefined)	5.08
CSc1nc2cc(C)n(CC(=O)Nc3nccs3)c2c(=O)n1CC(C)C	-12.6
CCOC(=O)Cc1cs/c(=N/C(=O)COc2cnc(C)cc2O)[nH]1	4.62
O=c1ccc(-c2cccs2)nn1CN1CCOCC1	5.68
CN(C)C(=O)NC[C@H]1OC[C@@H]2CCN(Cc3ccoc3)C[C@@H]21	2.82
Cn1cccc1CN1CCC2(CCCN(C(=O)Cc3cccnc3)C2)C1 (centres undefined)	7.17
O=C(c1ccsc1)N1CC[C@H]2C[C@@H](c3nnc(C4CC4)o3)O[C@@H]2C1	-7.36
COc1ccc(OC)c(C(C)NC(=O)c2nn(C)c(C)c2Br)c1 (centres undefined)	5.38
CC(=O)N1CCN(C(=O)c2[nH]nnc2Nc2ccccc2F)CC1	2.1
CC1(c2nccs2)CCN(C(=O)CC2CCOCC2)CC1	-0.29
COc1cccc([C@@]2(O)CC[C@@H]3CN(C(=O)c4cn(C)nc4C)C[C@@H]32)c1	3.51
Cc1csc2c(C3CCCN(C(=O)CCCn4cncn4)C3)nc(C)n12 (centres undefined)	7.69
O=C(O)c1ccccc1-n1cnc(CN2CCc3ccccc32)c1	11.7
CSc1ncc(C(=O)N(C)C(C)Cc2ccccn2)cn1 (centres undefined)	15.9

Compound	cytotoxicity at 10 µM [%]
CNC(=O)c1cccc(CC2COCCN(Cc3ccc(C)o3)C2)n1 (centres undefined)	0.166
CS(=O)(=O)N1CCCC(Cc2cncc(-c3ccccc3C(=O)O)n2)C1 (centres undefined)	-6.41
Cc1cc(-c2cnn(CCNC(=O)CCn3cccn3)c2C2CC2)on1	-4.66
CCc1nccn1-c1cncc(C2CCCN2Cc2ccccn2)n1 (centres undefined)	-3.47
O=C(C1CCCC1)N1CCn2c(nnc2C2CCCNC2)C1 (centres undefined)	1.19
CC(NCCCN1CCCC1=O)c1cc(Br)ccc1O (centres undefined)	-1.41
O=C(Cc1c(F)cccc1Cl)NC1CCCCNC1=O (centres undefined)	1.91
Cc1ccc(CN(C)C(=O)CNC(=O)N2CCc3ccccc3C2)o1	5.95
c1ncn(CC2CCCN(CC3CCCCC3)C2)n1 (centres undefined)	4.61
COc1c(Cl)cccc1NCc1csc(C)n1	-10.1
N#CC1(C(=O)N2CCC(Nc3cccnn3)CC2)CCCCC1	2.87
CC(C)c1noc(CCC(=O)N2CCCC(n3ccnc3)C2)n1 (centres undefined)	5.58
CC(C)c1n[nH]c(C2CN(Cc3ccno3)CCO2)n1 (centres undefined)	5.49
Cc1nc2c(c(C)c1CC(=O)Nc1ccnn1C(C)C)c(=O)[nH]n2C	13
CN(Cc1ccco1)Cc1ccccc1CNC(=O)c1c[nH]nn1	-2.89
CC(OCC(F)(F)F)C(=O)N1CCCC1 (centres undefined)	-14
Cc1ccc(OCC(=O)NCc2ccco2)nc1	-0.224
CC(C)COC1CCN(C(=O)c2cc3ccccc3c(=O)[nH]2)CC1	9.05
CCc1nnc2n1CCN(C(=O)c1ccc3[nH]nnc3c1)C2	-0.337
COc1ccccc1C(=O)NCCCN1CCCC1C(=O)N(C)C (centres undefined)	-2.94
CCC(CNC(=O)c1nc(=O)[nH][nH]1)Oc1cccc(C(F)(F)F)c1 (centres undefined)	-6.25
CCN(CCc1nccs1)C(=O)c1ccco1	15.4

Compound	cytotoxicity at 10 µM [%]
O=C(c1ccc[nH]1)N1CCCC1c1nc(-c2ccccc2)n[nH]1 (centres undefined)	2.57
Cc1cccc2nc(CSCc3nnnn3C(C)C)cn12	1.24
Cc1ccc(OCC(O)Cn2ncc3cnn(C)c(=O)c32)cc1 (centres undefined)	-3.49
Cc1ccc(C2CSCCN2C(=O)c2cc(C(N)=O)cs2)o1 (centres undefined)	5.48
Cc1csc(CN(C)C(=O)Nc2cc(F)cc(N3CCCC3)c2)n1	8.16
Cc1cccc(C(C)CNS(=O)(=O)CCCC#N)c1 (centres undefined)	-2.17
CC(=O)N1CCN(C2CCCCc3ccccc32)CC1 (centres undefined)	-46.3
N#Cc1c(F)cccc1N1CCCC(C(=O)Nc2nccs2)C1 (centres undefined)	8.92
Cc1ccnc(NC(=O)CSCc2cccnc2)c1	-42.2
O=C1CC(NS(=O)(=O)N2CCOCC2)CN1Cc1ccccc1 (centres undefined)	4.19
CSC(C)(C)CNC(=O)NCC[S+]([O-])c1ccccc1 (centres undefined)	15.5
Cc1nc(C(=O)N2CCN(C(C)c3ccccc3F)CC2)cs1 (centres undefined)	-0.462
CCCN1CCC(N(Cc2ncc(C)o2)C(C)=O)C1 (centres undefined)	-13.1
NC(=O)CN1CCCN(C(=O)c2ccn(-c3ccccc3)n2)CC1	-1.61
O=C(Nc1ccnc(OC2CCOC2)c1)c1cc(F)ccc1F (centres undefined)	5.87
O=C(NCCCNC(=O)c1cccc(O)c1)NCc1ccccc1F	-6.42
COc1cccc(CC(=O)N2CC[C@@H]3CN(C)S(=O)(=O)[C@@H]3CC2)c1	-2.36
CC(=O)N1CC[C@H]2OCC[C@@H](C(=O)Nc3cccnc3C)[C@@H]2C1	11.3
Cc1cccc(NC(=O)N2CCC3(CCC(C(=O)N(C)C)O3)CC2)c1 (centres undefined)	-107
COC[C@@H]1CC[C@H]2[C@H](CCN2S(=O)(=O)c2ccc(C)cc2)O1	-1.05
CSc1ncc(CN(C)C(C)c2cccnc2)cn1 (centres undefined)	2.1
COc1cccc(CC(=O)N2CCCN(c3ccnc(C)c3)CC2)c1	-7.06

Compound	cytotoxicity at 10 µM [%]
COCCCn1cnnc1CNC(=O)c1[nH]c2c(C)cc(C)cc2c1C	5.22
CN(Cc1ccsc1)C(=O)c1ccc(C2CCCO2)s1 (centres undefined)	7.9
CCc1cc(NCCc2cccnc2)n2nc(C)c(C)c2n1	2.12
CN1CCN(C(=O)N2CCC3(CCCN(C4CCOCC4)C3=O)C2)CC1 (centres undefined)	-129
CN1CCN(CC(C)(C)C)CC1CCO (centres undefined)	1.88
Cc1nc(N(C)C)nc(N(C)Cc2cnccn2)c1C	3.4
CCN1CCCC(C)(C(=O)NCc2nnnn2-c2ccccc2)C1 (centres undefined)	-17.7
Cc1nccn1CCN(C)c1nc(-c2cccnc2)nc2c1CCNC2	-21.2
NC(=O)CCC(=O)N1CCc2[nH]nc(-c3ccc4c(c3)OCO4)c2C1	-142
Cc1ccncc1C(=O)N1CC[C@@]2(O)CCN(C3CCCCC3)C[C@H]2C1	-125
CCCSCC(=O)N1CCN(c2ccc(C)cc2)CC1C (centres undefined)	-165
Cc1cccc(Cc2nc3c([nH]2)CCCNC3=O)c1	-12.9
CCCN1CCC(Cc2noc(-c3[nH]cnc3C)n2)CC1	1.34
CN1CCN(c2cccc(NC(=O)NCc3csc(N(C)C)n3)c2)C1=O	0.91
CN1CCN(CCCOc2ccccc2CN2C[C@H]3CC[C@H]2C3)CC1	-7.88
O=C(c1ccc(C2CCCN2)s1)N1CC=CC1 (centres undefined)	1.33
O=C1CC2(CCN(C(=O)c3csc(-c4ccccc4)n3)C2)C(=O)N1 (centres undefined)	-1.25
Cc1cc2occ(CC(=O)N3CCC4(CCCN(C)C4=O)C3)c2cc1Cl (centres undefined)	-4.03
CCC(C(=O)NC1CCCCC1)n1cccc(OC)c1=O (centres undefined)	-2.23
Cc1nc(CNC(=O)c2ccc3c(c2)nc(N2CCOCC2)n3C)cs1	-1.76
CCC(C(=O)N(C)C)n1ccc2ncccc2c1=O (centres undefined)	3.63
O=C(c1cnn2cc(CCO)cnc12)N1CCOC(C(F)(F)F)C1 (centres undefined)	3.24

Compound	cytotoxicity at 10 µM [%]
CC(C)=CCN1CCN(Cc2ncc[nH]2)[C@H]2CS(=O)(=O)C[C@H]21	5.44
Cc1nc(CN2CCCC(CCNS(C)(=O)=O)C2)c[nH]1 (centres undefined)	-10.2
CCn1nc(C(C)C)cc1C(=O)NCCCOC	-14.7
CC[C@@]1(O)CCN(C(=O)c2ccc(SC)cc2)C[C@H]1O	-17.5
CCn1ncnc1C(C)NC(=O)C1CCN(C(C)C)CC1 (centres undefined)	18.5
Cc1nc(C2CCCN(C(=O)CO)C2)cc(N2CCOCC2)n1 (centres undefined)	-12.9
Cc1cc(CN2CCN(C(=O)C(C)C)[C@@H]3CS(=O)(=O)C[C@@H]32)ccc1F	3.41
CNc1cccc(C2CCCN(C(C)=O)C2)n1 (centres undefined)	-0.962
Cc1nc(O)c2nnn(C[C@H]3CCCN3C(=O)C(C)(C)C)c2n1	3.25
N#Cc1cccnc1N1CCC(C2CCCCCN2C(=O)C2CC2)CC1 (centres undefined)	1.95
O=C(CN1CCc2cncnc2C1)NCCOc1ccccc1	-6.78
Cc1ccc(CC(=O)N2CCCC(c3nc(C)cs3)C2)cn1 (centres undefined)	-8.13
Cc1cc(NC(=O)CN2CCn3c(nnc3C3CC3)C2)n(C)n1	-14
CCN1CCN(C)C(=O)C12CCN(Cc1csc(C)n1)CC2	1.53
Cc1ccc(CNC(=O)CN2CCN(CC(O)c3ccco3)CC2)cc1 (centres undefined)	2.71
Cn1cc(C(=O)NC[C@@H]2OC[C@H]3CN(Cc4ccco4)CC[C@H]32)cn1	-13.4
O=C(c1ccncc1F)N1CC[C@@H]2CN(c3ncccn3)CCO[C@@H]2C1	-77.2
CN1CCN(Cc2cnc3n2CCN(Cc2cccnc2)CC3)CC1	6.26
O=C(c1ccco1)N1CCCC2(CN(Cc3ccc(F)cc3)CCO2)C1 (centres undefined)	0.0288
c1cc(CN2C[C@@H]3OCCN(CC4CCCO4)[C@@H]3C2)ccn1 (some centres undefined)	-80.2
Cc1cc(N2CCN(C(=O)[C@@H]3C[C@H]4C=C[C@@H]3C4)CC2)cc(C)n1	-7.62
